Test results as given in ChEMBL document CHEMBL3872287, “Novel 2-Substituted 7-Azaindole and 7-Azaindazole Analogues as Potential Antiviral Agents for the Treatment of Influenza” (ACS Med Chem Lett, 2017).

Tests used:
aldehyde oxidase [1] = biological target: T1, aldehyde oxidase (Homo sapiens, UniProt Q06278); assay: Drug metabolism in human liver cytosol assessed as aldehyde oxidase-mediated metabolism by measuring amount of parent compound remaining measured over 4 hrs in absence of aldehyde oxidase inhibitor raloxifene by MS/MS analysis; format: ADME; conditions: read-out: Stability
T1 sequence (Q06278 whole entry): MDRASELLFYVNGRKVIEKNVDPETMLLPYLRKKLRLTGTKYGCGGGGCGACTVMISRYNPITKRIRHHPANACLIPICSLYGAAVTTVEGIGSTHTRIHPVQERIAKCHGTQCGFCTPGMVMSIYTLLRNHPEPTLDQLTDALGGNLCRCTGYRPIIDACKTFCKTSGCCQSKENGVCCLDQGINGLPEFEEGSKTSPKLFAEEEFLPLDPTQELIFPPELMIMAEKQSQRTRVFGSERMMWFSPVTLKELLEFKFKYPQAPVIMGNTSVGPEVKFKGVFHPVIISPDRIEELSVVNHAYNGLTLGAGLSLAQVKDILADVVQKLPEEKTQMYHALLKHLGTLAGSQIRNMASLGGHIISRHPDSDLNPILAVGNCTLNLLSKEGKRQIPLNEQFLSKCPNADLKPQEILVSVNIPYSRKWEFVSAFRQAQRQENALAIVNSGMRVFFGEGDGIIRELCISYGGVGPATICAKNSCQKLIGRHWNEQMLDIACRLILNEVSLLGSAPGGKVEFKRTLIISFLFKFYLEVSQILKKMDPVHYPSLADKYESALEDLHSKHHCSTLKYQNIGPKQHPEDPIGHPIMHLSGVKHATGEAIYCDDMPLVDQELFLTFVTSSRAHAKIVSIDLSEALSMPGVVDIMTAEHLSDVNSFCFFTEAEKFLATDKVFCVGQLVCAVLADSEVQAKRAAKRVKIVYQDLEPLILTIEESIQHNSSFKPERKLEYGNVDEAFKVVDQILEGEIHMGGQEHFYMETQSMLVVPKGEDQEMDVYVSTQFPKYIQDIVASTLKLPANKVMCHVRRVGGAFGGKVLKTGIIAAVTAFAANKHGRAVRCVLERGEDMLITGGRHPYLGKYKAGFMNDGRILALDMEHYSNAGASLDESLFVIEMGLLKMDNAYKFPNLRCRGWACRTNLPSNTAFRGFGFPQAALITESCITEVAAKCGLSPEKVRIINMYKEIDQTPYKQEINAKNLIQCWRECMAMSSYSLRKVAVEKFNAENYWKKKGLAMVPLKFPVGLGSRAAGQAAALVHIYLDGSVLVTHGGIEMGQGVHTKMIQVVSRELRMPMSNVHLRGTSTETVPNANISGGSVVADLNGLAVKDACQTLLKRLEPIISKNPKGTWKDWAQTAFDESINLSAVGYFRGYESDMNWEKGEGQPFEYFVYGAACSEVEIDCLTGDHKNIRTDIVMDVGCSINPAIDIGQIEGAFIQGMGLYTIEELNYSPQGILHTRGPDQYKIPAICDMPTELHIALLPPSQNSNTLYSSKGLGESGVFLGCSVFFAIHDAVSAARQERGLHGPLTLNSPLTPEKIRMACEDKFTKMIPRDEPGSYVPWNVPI
Procedure, shortened: (§1)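 Test compounds were incubated in triplicate at 1 µM in human liver cytosol (1 mg/mL protein) at 37 °C for 4 hours, with or without the aldehyde oxidase inhibitor raloxifene.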

aldehyde oxidase [2] = biological target: T1, aldehyde oxidase; assay: Drug metabolism in human liver cytosol assessed as aldehyde oxidase-mediated metabolism by measuring amount of parent compound remaining measured over 4 hrs in presence of aldehyde oxidase inhibitor raloxifene by MS/MS analysis; format: ADME; conditions: read-out: Stability; procedure, shortened: as §1
[3] = Antiviral activity against Influenza A virus (A/Puerto Rico/8/34(H1N1)) infected in MDCK cells assessed as decrease in negative strand HA RNA levels after 20 hrs by bDNA hybridization method; format: functional, Influenza A virus (A/Puerto Rico/8/1934(H1N1))
Procedure, shortened: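 Viral RNA in infected cells quantified by branched DNA assay. EC90 is the test-compound concentration giving viral RNA levels equal to 10% of control wells.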

[4] = Oral bioavailability in rat at 3 mg/kg; format: ADME, organism-based; conditions: in vivo
[5] = Volume of distribution in steady state in rat at 1 mg/kg, iv; format: ADME, organism-based; conditions: in vivo, read-out: Vdss
[6] = Clearance in rat at 1 mg/kg, iv; format: ADME, organism-based; conditions: in vivo
[7] = AUC (0 to infinity) in rat at 3 mg/kg, po; format: ADME, organism-based; set-up: dose 3 mg/kg, time infinity, route oral; conditions: in vivo
[8] = Cmax in rat at 3 mg/kg, po; format: ADME, organism-based; set-up: dose 3 mg/kg, route oral; conditions: in vivo
[9] = Half life in rat at 1 mg/kg, iv; format: ADME, organism-based; conditions: in vivo
[10] = Cmax in mouse at 30 mg/kg, po; format: ADME, organism-based; set-up: dose 30 mg/kg, route oral; conditions: in vivo
[11] = AUC in mouse at 30 mg/kg, po; format: ADME, organism-based; conditions: in vivo

Row | SMILES | remaining at 4 h (aldehyde oxidase [1]) [%] | remaining at 4 h (aldehyde oxidase [2]) [%] | EC90 ([3]; Influenza A virus, MDCK, 20 h) [nM] | other results
1 | O=C(N[C@@H]1CCC[C@H](Nc2nc(-c3c[nH]c4ncc(F)cc34)ncc2F)C1)N1CCOCC1 | 7 | 103 | – | –
2 | O=C(N[C@@H]1CCC[C@H](Nc2nc(-c3c(CO)[nH]c4ncc(F)cc34)ncc2F)C1)N1CC[C@@H](F)C1 | 105 | 114 | 10 | –
3 | Cn1cnc(C(=O)N[C@@H]2CCC[C@H](Nc3nc(-c4n[nH]c5ncc(F)cc45)ncc3F)C2)c1 | 40 | 103 | 15 | –
4 | O=C(N[C@@H]1CCC[C@H](Nc2nc(-c3c[nH]c4ncc(F)cc34)ncc2F)C1)N1CCCC1 | 4 | 99 | 1 | bioavailability [4]: 82%; Vd [5]: 0.3 L/kg; clearance [6]: 1.2 mL/min/kg; AUC(0-inf) [7]: 30300 ng·h/mL; Cmax [8]: 2600 ng/mL; half-life [9]: 3.2 h; Cmax [10]: 61100 ng/mL; AUC [11]: 336000 ng·h/mL
5 | O=C(O)[C@H]1C2CCC(CC2)[C@@H]1Nc1nc(-c2n[nH]c3ncc(F)cc23)ncc1F | – | – | 3 | –
6 | O=C(N[C@@H]1CCC[C@H](Nc2nc(-c3c(C4CC4)[nH]c4ncc(F)cc34)ncc2F)C1)N1CCCC1 | – | – | > 3300 | –
7 | O=C(N[C@@H]1CCC[C@H](Nc2nc(-c3n[nH]c4ncc(F)cc34)ncc2F)C1)N1CCCC1 | 1 | 101 | 2 | bioavailability [4]: 15.3%; Vd [5]: 0.4 L/kg; clearance [6]: 7.7 mL/min/kg; AUC(0-inf) [7]: 1200 ng·h/mL; Cmax [8]: 200 ng/mL; half-life [9]: 1.5 h; Cmax [10]: 32100 ng/mL; AUC [11]: 44500 ng·h/mL
8 | O=C(O)c1[nH]c2ncc(F)cc2c1-c1ncc(F)c(N[C@H]2CCC[C@@H](NC(=O)N3CCCC3)C2)n1 | – | – | 2200 | –
9 | Cc1[nH]c2ncc(F)cc2c1-c1ncc(F)c(N[C@H]2CCC[C@@H](NC(=O)N3CCCC3)C2)n1 | 103 | 103 | 280 | –
10 | O=C(N[C@@H]1CCC[C@H](Nc2nc(-c3c(/C=N/O)[nH]c4ncc(F)cc34)ncc2F)C1)N1CCCC1 | – | – | 91 | –
11 | O=C(N[C@@H]1CCC[C@H](Nc2nc(-c3n[nH]c4ncc(F)cc34)ncc2F)C1)N1CCOCC1 | – | – | 14 | –
12 | O=C(N[C@@H]1CCC[C@H](Nc2nc(-c3n[nH]c4ncc(F)cc34)ncc2F)C1)c1ccsc1 | 0 | 107 | 1 | –
13 | O=C(N[C@@H]1CCC[C@H](Nc2nc(-c3n[nH]c4ncc(F)cc34)ncc2F)C1)N1CC[C@@H](F)C1 | 0.6 | 98 | 1 | –
14 | O=C(N[C@@H]1CCC[C@H](Nc2nc(-c3c(CO)[nH]c4ncc(F)cc34)ncc2F)C1)N1CCCC1 | 100 | 96 | 28 | bioavailability [4]: 100%; Vd [5]: 0.6 L/kg; clearance [6]: 6.2 mL/min/kg; AUC(0-inf) [7]: 9700 ng·h/mL; Cmax [8]: 2800 ng/mL; half-life [9]: 2.3 h; Cmax [10]: 37700 ng/mL; AUC [11]: 101000 ng·h/mL
15 | CC(O)c1[nH]c2ncc(F)cc2c1-c1ncc(F)c(N[C@H]2CCC[C@@H](NC(=O)N3CCCC3)C2)n1 (stereo in doubt; 21a) | – | – | – | EC90 [3]: 27 nM
16 | CC(O)c1[nH]c2ncc(F)cc2c1-c1ncc(F)c(N[C@H]2CCC[C@@H](NC(=O)N3CCCC3)C2)n1 (stereo in doubt; 21b) | 99 | 99 | – | EC90 [3]: 460 nM
